# Assay results gathered from unrelated publications.
# Protocols differ between the studies behind these lines. pIC50, pKi: −log10 of the molar value.
# Target: Amine oxidase [flavin-containing] A (MAOA, Homo sapiens, UniProt P21397)
# Effect on: enzyme activity
# Action: inhibitor
# Sequence (P21397 1-527, as in one of the studies): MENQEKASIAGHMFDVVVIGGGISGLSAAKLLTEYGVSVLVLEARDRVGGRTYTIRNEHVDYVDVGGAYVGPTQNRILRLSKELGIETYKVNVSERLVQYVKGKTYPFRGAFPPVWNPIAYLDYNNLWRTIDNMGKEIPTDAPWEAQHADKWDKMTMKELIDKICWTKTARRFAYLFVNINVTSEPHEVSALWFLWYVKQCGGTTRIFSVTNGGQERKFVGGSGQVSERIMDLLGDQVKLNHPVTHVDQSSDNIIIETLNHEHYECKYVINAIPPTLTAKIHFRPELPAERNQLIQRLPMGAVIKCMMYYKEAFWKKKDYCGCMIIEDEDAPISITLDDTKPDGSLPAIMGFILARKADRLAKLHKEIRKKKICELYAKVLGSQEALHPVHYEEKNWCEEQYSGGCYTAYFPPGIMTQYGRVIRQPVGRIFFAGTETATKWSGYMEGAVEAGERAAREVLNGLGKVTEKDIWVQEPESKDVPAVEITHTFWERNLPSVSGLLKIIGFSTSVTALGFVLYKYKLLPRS
SMILES,test,setting,endpoint,result
O=c1c(O)c(-c2ccc(O)c(O)c2)oc2cc(O)ccc12,,,pIC50,5.34
O=C(O)c1cc(O)c2c(c1)C(=O)c1cc(O)cc(O)c1C2=O,,,pIC50,4.33
O=C1c2c(O)cc(O)cc2O[C@H](c2ccc(O)cc2)[C@H]1O,,,pIC50,4.84
COC(=O)c1ccc(C(=O)OC)c(NC(=O)c2cc(Cl)ccc2O)c1,,,pIC50,< 5.30
C#CCOc1ccc(/C=C/C(=O)N2CCc3ccccc3C2)cc1OC,fluorescence,,pIC50,4.19
O=C1C[C@@H](c2ccc(O)cc2)Oc2cc(O)cc(O)c21,,,pIC50,5.06
O=C(Nc1ccc([N+](=O)[O-])cc1Cl)c1cc2ccccc2o1,,,pIC50,6.53
COc1ccc(/C=C/C(=O)N2CCC(Cc3ccccc3)CC2)cc1OC,fluorescence,,pIC50,4.18
CN1CCN(C(=O)CN[C@@H]2C[C@H]2c2ccc(OCc3ccccc3)cc2)CC1,luciferase,,pIC50,6.29
COc1cc(/C=C/C(=O)N2CCc3ccccc3C2)ccc1OC1CCCCC1,fluorescence,,pIC50,4.19
c1cc2c(cc1C1CCCCC1)c1c3n2CCNC3CCC1 (centres unmarked),,pH 7.5,pKi,5.28
